Among the data in ChEMBL document CHEMBL1148377, “Identification of novel binding interactions in the development of potent, selective 2-naphthamidine inhibitors of urokinase. Synthesis, structural analysis, and SAR of N-phenyl amide 6-substitution” (J Med Chem, 2004) are Ki values, retold here.

Assay [1] deals with Tissue-type plasminogen activator (Homo sapiens, UniProt P00750). The assay is described as follows: Binding affinity towards human Tissue type plasminogen activator. In outline:
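Human tPA (1 μg/mL) was run against S-2288 (H-D-Ile-Pro-Arg-pNA) at 1350 μM in Tris 50 mM/NaCl 0.15 M/0.5% Pluronic F-68 buffer at pH 7.4. Test agents in DMSO spanned 0.01–250 μM. Substrate addition began the reaction, and p-nitroaniline formation at 405 nm was followed for 15 min. Ki derived from percent inhibition and previously determined Km.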

A further assay addresses Plasminogen (Homo sapiens, UniProt P00747). The experiment in a line: Binding affinity towards human plasmin. In outline: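 Uses human plasmin at 18 nM with S-2251 (H-D-Val-Leu-Lys-pNA) at 360 μM. The buffer was 50 mM Tris/0.15 M NaCl + 0.5% Pluronic F-68, pH 7.4, and compounds were added in DMSO at 0.01–250 μM. After substrate start, absorbance at 405 nm was tracked for 15 min. Percent inhibition came from rates, and Ki from percent inhibition with established Km values.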

Assay [2] addresses Urokinase-type plasminogen activator (Homo sapiens, UniProt P00749).
In a further assay the target is Prothrombin (Homo sapiens, UniProt P00734). The assay is described as follows: Binding affinity against human alpha thrombin.
For another assay, the target named is Plasma kallikrein (Homo sapiens, UniProt P03952). The experiment in a line: Binding affinity against human plasma kallikrein. In kind it is cell-free. In a few lines:
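Enzyme: human plasma kallikrein at 100 ng/mL. Substrate: S-2302 (H-D-Pro-Phe-Arg-pNA) at 330 μM. Conditions were pH 7.4, 50 mM Tris/0.15 M NaCl/0.5% Pluronic F-68, with compounds from DMSO at 0.01–250 μM. Substrate addition started each reaction, followed by pNA release at 405 nm over 15 min. Ki was calculated from rate-based percent inhibition using previously established Km.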

Plasma kallikrein, sequence (P03952 20-390 limits assumed): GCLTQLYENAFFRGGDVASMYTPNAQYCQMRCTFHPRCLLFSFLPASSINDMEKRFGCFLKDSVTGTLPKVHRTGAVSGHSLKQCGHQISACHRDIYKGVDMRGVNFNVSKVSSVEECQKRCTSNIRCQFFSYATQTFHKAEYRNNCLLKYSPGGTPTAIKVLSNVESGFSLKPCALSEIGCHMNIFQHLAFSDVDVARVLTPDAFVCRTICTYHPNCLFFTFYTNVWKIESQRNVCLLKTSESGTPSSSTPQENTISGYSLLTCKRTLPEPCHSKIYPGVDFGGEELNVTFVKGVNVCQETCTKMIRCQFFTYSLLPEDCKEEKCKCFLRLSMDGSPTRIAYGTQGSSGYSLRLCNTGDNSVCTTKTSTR
Plasma kallikrein, sequence (P03952 391-638 limits assumed): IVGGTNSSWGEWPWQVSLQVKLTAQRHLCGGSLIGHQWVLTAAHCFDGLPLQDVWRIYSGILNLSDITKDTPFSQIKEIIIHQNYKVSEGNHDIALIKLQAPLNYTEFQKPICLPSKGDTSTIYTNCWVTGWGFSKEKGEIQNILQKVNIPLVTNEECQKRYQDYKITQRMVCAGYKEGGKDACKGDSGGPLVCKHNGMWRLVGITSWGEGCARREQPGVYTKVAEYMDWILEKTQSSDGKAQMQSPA
Tissue-type plasminogen activator, sequence (P00750 whole entry): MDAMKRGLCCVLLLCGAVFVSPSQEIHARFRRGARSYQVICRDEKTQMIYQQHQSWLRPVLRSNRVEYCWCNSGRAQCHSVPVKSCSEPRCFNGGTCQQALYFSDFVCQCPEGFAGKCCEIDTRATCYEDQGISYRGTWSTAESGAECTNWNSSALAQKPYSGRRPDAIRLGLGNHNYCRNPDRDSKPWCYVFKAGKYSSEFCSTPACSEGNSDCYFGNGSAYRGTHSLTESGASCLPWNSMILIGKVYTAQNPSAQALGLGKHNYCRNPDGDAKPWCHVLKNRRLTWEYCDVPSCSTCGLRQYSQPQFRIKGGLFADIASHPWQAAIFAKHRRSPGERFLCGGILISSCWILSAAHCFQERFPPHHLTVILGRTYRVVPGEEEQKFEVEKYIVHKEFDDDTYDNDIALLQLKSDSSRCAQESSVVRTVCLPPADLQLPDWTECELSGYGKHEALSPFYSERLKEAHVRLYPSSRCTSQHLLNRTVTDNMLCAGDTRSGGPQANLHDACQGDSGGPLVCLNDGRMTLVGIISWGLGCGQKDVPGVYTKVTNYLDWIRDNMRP
Plasminogen, sequence (P00747 97-580 limits assumed): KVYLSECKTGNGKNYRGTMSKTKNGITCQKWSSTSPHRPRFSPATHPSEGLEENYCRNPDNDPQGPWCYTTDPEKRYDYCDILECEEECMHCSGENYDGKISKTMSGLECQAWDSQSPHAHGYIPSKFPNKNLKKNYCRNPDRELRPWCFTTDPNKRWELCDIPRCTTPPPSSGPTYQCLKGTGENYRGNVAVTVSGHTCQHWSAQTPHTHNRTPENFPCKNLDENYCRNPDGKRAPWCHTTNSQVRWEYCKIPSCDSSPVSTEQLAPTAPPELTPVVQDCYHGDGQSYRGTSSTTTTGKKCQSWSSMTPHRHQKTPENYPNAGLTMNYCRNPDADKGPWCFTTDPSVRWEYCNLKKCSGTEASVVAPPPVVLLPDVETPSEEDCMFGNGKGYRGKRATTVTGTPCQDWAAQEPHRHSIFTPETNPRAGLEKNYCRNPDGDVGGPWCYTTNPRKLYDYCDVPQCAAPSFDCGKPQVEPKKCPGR
Plasminogen, sequence (P00747 581-810 limits assumed): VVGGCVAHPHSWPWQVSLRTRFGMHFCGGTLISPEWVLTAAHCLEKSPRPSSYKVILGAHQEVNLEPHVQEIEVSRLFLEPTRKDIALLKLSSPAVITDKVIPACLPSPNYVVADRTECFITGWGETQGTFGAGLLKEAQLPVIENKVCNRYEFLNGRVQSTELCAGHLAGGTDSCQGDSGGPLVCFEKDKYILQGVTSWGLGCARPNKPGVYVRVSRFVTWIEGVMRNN

As for `N=C(N)c1ccc2cc(C(=O)Nc3ccc4c(c3)C(C3CCCC3)NCC4)ccc2c1` (stereo not drawn), the inhibition constant (Ki) in assay [1] was 3.95 µM; on Plasminogen, 0.833 µM; in assay [2] it was 0.0265 µM; at Prothrombin it was 10.2 µM; on Plasma kallikrein it was 0.4 µM.
With `N=C(N)c1ccc2cc(C(=O)Nc3cccc(OC4CCCC4)c3)ccc2c1`, the Ki worked out at 3.39 µM in assay [1], 0.498 µM on Plasminogen, 5.58 µM on Prothrombin and 2.72 µM on Plasma kallikrein.
As for `CNC(=O)c1ccc2cc(C(=N)N)ccc2c1`, in assay [2], the Ki came out at 8.7 µM.
Consider `N#Cc1ccc2cc(NC(=O)c3ccccc3)ccc2c1`, for which the Ki in assay [1] was above 100 µM; on Plasminogen it was 5.56 µM; on Prothrombin it was 17.6 µM; on Plasma kallikrein, 8 µM.
`CCC(CC)Oc1cccc(NC(=O)c2ccc3cc(C(=N)N)ccc3c2)c1`: in assay [2], the Ki was 0.104 µM.
`CC(C)Oc1cc(NC(=O)c2ccc3cc(C(=N)N)ccc3c2)cc(OC2CCCC2)c1`: the Ki in assay [1] was 0.844 µM; at Plasminogen, 0.966 µM; in assay [2] it was 0.022 µM; on Prothrombin, 21.6 µM; at Plasma kallikrein, 3.33 µM.
As for `N=C(N)c1ccc2cc(C(=O)Nc3cccc(Oc4ccccc4)c3)ccc2c1`, the Ki in assay [2] stood at 0.517 µM.
As for `CC(C)Oc1cccc(NC(=O)c2ccc3cc(C(=N)N)ccc3c2)c1`, the inhibition constant Ki in assay [1] turned out to be 2.37 µM; at Plasminogen, 0.554 µM; at Prothrombin, 3.49 µM; at Plasma kallikrein, 1.37 µM.
On to `CC(C)CC1NCCc2ccc(NC(=O)c3ccc4cc(C(=N)N)ccc4c3)cc21` (stereo not drawn), for which the Ki in assay [1] was above 50 µM; at Plasminogen, 1.19 µM; in assay [2], 0.123 µM; at Prothrombin it was 7.31 µM; at Plasma kallikrein, 1.35 µM.
In the same order, the values of `CCc1ccc(NC(=O)c2ccc3cc(C(=N)N)ccc3c2)cc1` are 83.9 µM, 3.87 µM, 0.736 µM, 43.7 µM and 18.1 µM.
In the same order, the values of `N=C(N)c1ccc2cc(C(=O)Nc3ccc4c(c3)C(C3CCCC3)=NCC4)ccc2c1` are 3.13 µM, 0.765 µM, 0.0355 µM, 5.31 µM and 0.849 µM.
Consider `[H]/N=C(\N)c1ccc2cc(C(=O)Nc3ccc(CN)cc3)ccc2c1`, for which the Ki was 58.4 µM in assay [1], 16 µM on Plasminogen, above 100 µM on Prothrombin and 7.17 µM at Plasma kallikrein.
In the same order, the values of `N=C(N)c1ccc2cc(C(=O)Nc3ccc4c(c3)CCNC4)ccc2c1` are 2.32 µM, 1.03 µM, 6.92 µM and 0.112 µM.
As to `COc1cccc(NC(=O)c2ccc3cc(C(=N)N)ccc3c2)c1`, the Ki in assay [2] worked out at 0.233 µM.
`CCC1CNCc2ccc(NC(=O)c3ccc4cc(C(=N)N)ccc4c3)cc21` (stereo not drawn): the Ki in assay [1] was found to be 1.65 µM; at Plasminogen it was 1.12 µM; at Prothrombin, 6.44 µM; at Plasma kallikrein, 0.145 µM.
As to `N=C(N)c1ccc2cc(C(=O)Nc3ccc(C(N)=O)cc3)ccc2c1`, the Ki in assay [1] is above 100 µM; at Plasminogen it was 1.97 µM; in assay [2], 0.326 µM; at Prothrombin, 2.35 µM; at Plasma kallikrein, 2.43 µM.
For `CC(C)Oc1cc(NC(=O)c2ccc3cc(C(=N)N)ccc3c2)cc(OC(C)C)c1` the same measures were 0.79 µM, 1.06 µM, 0.028 µM, 21.7 µM and 4.3 µM.
Regarding `N=C(N)c1ccc2cc(C(=O)Nc3ccccc3)ccc2c1`, the Ki was determined as 31.8 µM in assay [1], 1.95 µM on Plasminogen, 5.64 µM on Prothrombin and 2.5 µM at Plasma kallikrein.
Take `CN(C(=O)c1ccc2cc(C(=N)N)ccc2c1)c1ccccc1`: the Ki in assay [2] was 15.5 µM.
Still for that read-out and setting: the value for `N=C(N)c1ccc2cc(C(=O)Nc3cccc(CC4CCCC4)c3)ccc2c1` was 0.167 µM; that for `COc1cc(NC(=O)c2ccc3cc(C(=N)N)ccc3c2)cc(OC)c1` was 0.139 µM.
Take `CC(C)C1NCCc2ccc(NC(=O)c3ccc4cc(C(=N)N)ccc4c3)cc21` (stereo not drawn): the Ki is 1.12 µM in assay [1], 0.631 µM on Plasminogen, 5.72 µM at Prothrombin and 0.23 µM on Plasma kallikrein.
In turn, `CC(C)CC1=NCCc2ccc(NC(=O)c3ccc4cc(C(=N)N)ccc4c3)cc21` had a Ki in assay [2] of 0.161 µM.
Consider `N=C(N)c1ccc2ccccc2c1`, for which the Ki in assay [1] was above 100 µM; at Plasminogen, 51.3 µM; in assay [2], 5.91 µM; on Plasma kallikrein, 22.5 µM.
Take `CC(C)C1=NCCc2ccc(NC(=O)c3ccc4cc(C(=N)N)ccc4c3)cc21`: the Ki in assay [1] stood at 1.84 µM; on Plasminogen, 0.768 µM; on Prothrombin, 4.99 µM; on Plasma kallikrein it was 0.436 µM.
`CCOc1cccc(NC(=O)c2ccc3cc(C(=N)N)ccc3c2)c1` gave a Ki in assay [2] of 0.082 µM.
Regarding `N=C(N)c1ccc2cc(C(=O)Nc3ccc(CO)cc3)ccc2c1`, the Ki in assay [1] came to 8.35 µM; on Plasminogen, 3.82 µM; on Prothrombin, 35.1 µM; on Plasma kallikrein it was 2.57 µM.

One may read the Ki as a dissociation constant, usually derived from enzyme kinetics or from competition with a known ligand. Low readings indicate tighter binding, high ones weaker binding.
